Measurements reported in ChEMBL document CHEMBL4261600 (Eur J Med Chem, 2018).

What was measured:
Homo sapiens = organism: Homo sapiens; experiment: Selectivity ratio of IC50 for recombinant GST-tagged inactive state of human CDK16 (108 to end residues)/cyclin Y (2 to end residues) to IC50 for recombinant full length His-tagged human CDK9/CyclinT1
[1] = test system: Tyrosine-protein kinase ABL1 (Homo sapiens), P00519 [F317L]; experiment: Binding affinity to human phosphorylated ABL1 F317L mutant (S229 to K512 residues) expressed in mammalian expression system assessed as remaining unbound target protein level at 1000 nM by Kinomescan method relative to control
How it was run: (§1)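 Single-point competition binding screen across a panel of 468 kinases and mutants, with the inhibitor at 1 μM. Binding is read out as percent of a DMSO control, and targets below 1 percent control were classed as strong binders.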

[2] = molecular target: Ankyrin repeat and protein kinase domain-containing protein 1 (Homo sapiens) (UniProt Q8NFD2); experiment: Binding affinity to wild-type human partial length ANKK1 (M1 to A305 residues) expressed in mammalian expression system assessed as remaining unbound target protein level at 1000 nM by Kinomescan method relative to control
How it was run: (§2)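 Profiled in a KINOMEscan binding panel with the inhibitor at a single concentration of 1 μM. Binding to each kinase was read out as percent of control, relative to a DMSO control. Strong binders were defined as those with a percent control value below 1.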

[3] = molecular target: Tyrosine-protein kinase Blk (Homo sapiens) (UniProt P51451); experiment: Binding affinity to wild-type human partial length BLK (G211 to L503 residues) expressed in bacterial expression system assessed as remaining unbound target protein level at 1000 nM by Kinomescan method relative to control; how it was run: as §2
[4] = molecular target: Casein kinase II subunit alpha (Homo sapiens) (UniProt P68400); experiment: Binding affinity to wild-type human full length CSNK2A1 (M1 to Q391 residues) expressed in mammalian expression system assessed as remaining unbound target protein level at 1000 nM by Kinomescan method relative to control
How it was run: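 KINOMEscan competitive binding profile at 1 μM inhibitor. Remaining target binding reported as percent of DMSO control.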

[5] = test system: Epidermal growth factor receptor (Homo sapiens), P00533 [L858R,T790M]; experiment: Binding affinity to human partial length EGFR L858R/T790M double mutant (R669 to V1011 residues) expressed in mammalian expression system assessed as remaining unbound target protein level at 1000 nM by Kinomescan method relative to control
How it was run: (§3)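 KINOMEscan competition-binding profiling across the panel of 468 kinases and mutants, with inhibitor tested at 1 μM. Binding is expressed as percent of control, with DMSO as the reference control.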

[6] = molecular target: Receptor tyrosine-protein kinase erbB-2 (Homo sapiens) (UniProt P04626); experiment: Binding affinity to wild-type human partial length ERBB2 (K646 to V1225 residues) expressed in mammalian expression system assessed as remaining unbound target protein level at 1000 nM by Kinomescan method relative to control
[7] = molecular target: Tyrosine-protein kinase JAK3 (Homo sapiens) (UniProt P52333); experiment: Binding affinity to wild-type human partial length JAK3 JH1 catalytic domain (I781 to S1124 residues) expressed in mammalian expression system assessed as remaining unbound target protein level at 1000 nM by Kinomescan method relative to control
[8] = molecular target: Leucine-rich repeat serine/threonine-protein kinase 2 (Homo sapiens) (UniProt Q5S007); experiment: Binding affinity to wild-type human partial length LRRK2 (H970 to E2527 residues) expressed in mammalian expression system assessed as remaining unbound target protein level at 1000 nM by Kinomescan method relative to control
[9] = molecular target: Tyrosine-protein kinase Lyn (Homo sapiens) (UniProt P07948); experiment: Binding affinity to wild-type human partial length LYN (C219 to Q511 residues) expressed in bacterial expression system assessed as remaining unbound target protein level at 1000 nM by Kinomescan method relative to control
How it was run: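 KINOMEscan binding panel of 468 kinases/mutants. Inhibitor was tested at a single concentration of 1 μM. Binding is reported as percent of control, defined relative to a DMSO control.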

[10] = molecular target: Mitogen-activated protein kinase kinase kinase 15 (Homo sapiens) (UniProt Q6ZN16); experiment: Binding affinity to wild-type human partial length MAP3K15 (T625 to L932 residues) expressed in mammalian expression system assessed as remaining unbound target protein level at 1000 nM by Kinomescan method relative to control
[11] = molecular target: Mitogen-activated protein kinase kinase kinase 3 (Homo sapiens) (UniProt Q99759); experiment: Binding affinity to wild-type human partial length MAP3K3 (E320 to Y626 residues) expressed in mammalian expression system assessed as remaining unbound target protein level at 1000 nM by Kinomescan method relative to control
[12] = molecular target: Serine/threonine-protein kinase NLK (Homo sapiens) (UniProt Q9UBE8); experiment: Binding affinity to wild-type human full length NLK (M13 to E527 residues) expressed in bacterial expression system assessed as remaining unbound target protein level at 1000 nM by Kinomescan method relative to control; how it was run: as §1
[13] = test system: Phosphatidylinositol 4,5-bisphosphate 3-kinase catalytic subunit alpha isoform (Homo sapiens), P42336 [I800L]; experiment: Binding affinity to human partial length PIK3CA I800L mutant (R108 to N1068 residues) expressed in mammalian expression system assessed as remaining unbound target protein level at 1000 nM by Kinomescan method relative to control; how it was run: as §3
[14] = molecular target: Phosphatidylinositol 5-phosphate 4-kinase type-2 beta (Homo sapiens) (UniProt P78356); experiment: Binding affinity to wild-type human full length PIP5K2B (M1 to T416 residues) expressed in bacterial expression system assessed as remaining unbound target protein level at 1000 nM by Kinomescan method relative to control; how it was run: as §2
[15] = molecular target: Serine/threonine-protein kinase RIO2 (Homo sapiens) (UniProt Q9BVS4); experiment: Binding affinity to wild-type human partial length RIOK2 (M1 to D313 residues) expressed in mammalian expression system assessed as remaining unbound target protein level at 1000 nM by Kinomescan method relative to control
[16] = molecular target: Rho-associated protein kinase 2 (Homo sapiens) (UniProt O75116); experiment: Binding affinity to wild-type human partial length ROCK2 (M1 to T431 residues) expressed in mammalian expression system assessed as remaining unbound target protein level at 1000 nM by Kinomescan method relative to control
[17] = molecular target: Ribosomal protein S6 kinase alpha-1 (Homo sapiens) (UniProt Q15418); experiment: Binding affinity to wild-type human partial length C-termianl RSK1 kinase domain 2 (P360 to L681 residues) expressed in bacterial expression system assessed as remaining unbound target protein level at 1000 nM by Kinomescan method relative to control; how it was run: as §2
[18] = molecular target: Ribosomal protein S6 kinase alpha-6 (Homo sapiens) (UniProt Q9UK32); experiment: Binding affinity to wild-type human partial length C-terminal RSK4 kinase domain 2 (I401 to Y711 residues) expressed in bacterial expression system assessed as remaining unbound target protein level at 1000 nM by Kinomescan method relative to control
How it was run: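 KINOMEscan competition binding profile across a panel of 468 kinases and mutants, with the inhibitor tested at a single concentration of 1 μM. Binding is reported as percent of control, meaning signal relative to a DMSO control.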

Sequence of Serine/threonine-protein kinase RIO2 (Homo sapiens) (Q9BVS4 whole entry, looked up, the tested form may be a part): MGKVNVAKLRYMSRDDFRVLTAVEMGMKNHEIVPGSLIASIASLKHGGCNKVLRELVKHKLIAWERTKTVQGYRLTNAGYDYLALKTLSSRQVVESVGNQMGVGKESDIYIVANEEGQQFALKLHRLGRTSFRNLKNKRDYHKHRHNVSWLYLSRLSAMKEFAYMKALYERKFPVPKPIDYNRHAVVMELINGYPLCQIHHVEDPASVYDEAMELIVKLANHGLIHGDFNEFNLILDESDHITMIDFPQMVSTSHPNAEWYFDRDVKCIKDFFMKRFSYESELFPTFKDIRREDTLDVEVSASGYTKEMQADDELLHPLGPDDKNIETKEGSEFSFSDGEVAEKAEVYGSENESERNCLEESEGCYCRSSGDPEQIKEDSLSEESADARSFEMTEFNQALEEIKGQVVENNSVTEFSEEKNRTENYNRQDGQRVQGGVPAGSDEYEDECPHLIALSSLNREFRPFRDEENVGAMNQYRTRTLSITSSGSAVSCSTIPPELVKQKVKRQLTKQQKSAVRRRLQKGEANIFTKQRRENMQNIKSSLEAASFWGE
Sequence of Phosphatidylinositol 4,5-bisphosphate 3-kinase catalytic subunit alpha isoform (Homo sapiens), P42336 [I800L] (P42336 whole entry I800L, the tested form may be a part, canonical isoform): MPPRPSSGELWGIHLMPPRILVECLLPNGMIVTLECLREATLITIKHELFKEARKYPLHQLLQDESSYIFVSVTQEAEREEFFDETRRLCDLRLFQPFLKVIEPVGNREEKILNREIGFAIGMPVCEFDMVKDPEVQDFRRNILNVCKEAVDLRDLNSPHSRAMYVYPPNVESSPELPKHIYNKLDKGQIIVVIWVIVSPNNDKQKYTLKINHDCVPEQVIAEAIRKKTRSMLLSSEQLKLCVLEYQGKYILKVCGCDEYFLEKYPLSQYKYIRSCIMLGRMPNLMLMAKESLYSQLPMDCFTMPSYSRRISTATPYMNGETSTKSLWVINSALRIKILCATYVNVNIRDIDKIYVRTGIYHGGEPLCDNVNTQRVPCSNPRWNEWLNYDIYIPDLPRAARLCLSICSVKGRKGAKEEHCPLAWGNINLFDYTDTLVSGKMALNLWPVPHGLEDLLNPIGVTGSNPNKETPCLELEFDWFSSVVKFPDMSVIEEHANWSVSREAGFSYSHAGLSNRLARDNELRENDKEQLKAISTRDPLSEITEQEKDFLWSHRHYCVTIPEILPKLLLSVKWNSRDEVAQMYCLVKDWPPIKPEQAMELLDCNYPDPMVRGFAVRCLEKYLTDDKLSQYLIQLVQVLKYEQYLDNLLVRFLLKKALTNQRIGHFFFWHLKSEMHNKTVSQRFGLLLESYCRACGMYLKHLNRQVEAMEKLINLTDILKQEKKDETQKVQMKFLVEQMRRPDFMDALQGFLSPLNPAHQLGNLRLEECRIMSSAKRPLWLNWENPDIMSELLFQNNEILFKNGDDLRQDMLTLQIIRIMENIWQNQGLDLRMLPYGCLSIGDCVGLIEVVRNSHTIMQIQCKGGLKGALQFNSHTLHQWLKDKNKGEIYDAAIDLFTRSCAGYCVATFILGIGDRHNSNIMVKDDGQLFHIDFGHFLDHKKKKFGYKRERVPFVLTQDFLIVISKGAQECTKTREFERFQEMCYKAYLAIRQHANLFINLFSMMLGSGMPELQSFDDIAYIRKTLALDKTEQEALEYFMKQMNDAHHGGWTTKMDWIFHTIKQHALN
Sequence of Receptor tyrosine-protein kinase erbB-2 (Homo sapiens) (P04626 whole entry, the tested form may be a part): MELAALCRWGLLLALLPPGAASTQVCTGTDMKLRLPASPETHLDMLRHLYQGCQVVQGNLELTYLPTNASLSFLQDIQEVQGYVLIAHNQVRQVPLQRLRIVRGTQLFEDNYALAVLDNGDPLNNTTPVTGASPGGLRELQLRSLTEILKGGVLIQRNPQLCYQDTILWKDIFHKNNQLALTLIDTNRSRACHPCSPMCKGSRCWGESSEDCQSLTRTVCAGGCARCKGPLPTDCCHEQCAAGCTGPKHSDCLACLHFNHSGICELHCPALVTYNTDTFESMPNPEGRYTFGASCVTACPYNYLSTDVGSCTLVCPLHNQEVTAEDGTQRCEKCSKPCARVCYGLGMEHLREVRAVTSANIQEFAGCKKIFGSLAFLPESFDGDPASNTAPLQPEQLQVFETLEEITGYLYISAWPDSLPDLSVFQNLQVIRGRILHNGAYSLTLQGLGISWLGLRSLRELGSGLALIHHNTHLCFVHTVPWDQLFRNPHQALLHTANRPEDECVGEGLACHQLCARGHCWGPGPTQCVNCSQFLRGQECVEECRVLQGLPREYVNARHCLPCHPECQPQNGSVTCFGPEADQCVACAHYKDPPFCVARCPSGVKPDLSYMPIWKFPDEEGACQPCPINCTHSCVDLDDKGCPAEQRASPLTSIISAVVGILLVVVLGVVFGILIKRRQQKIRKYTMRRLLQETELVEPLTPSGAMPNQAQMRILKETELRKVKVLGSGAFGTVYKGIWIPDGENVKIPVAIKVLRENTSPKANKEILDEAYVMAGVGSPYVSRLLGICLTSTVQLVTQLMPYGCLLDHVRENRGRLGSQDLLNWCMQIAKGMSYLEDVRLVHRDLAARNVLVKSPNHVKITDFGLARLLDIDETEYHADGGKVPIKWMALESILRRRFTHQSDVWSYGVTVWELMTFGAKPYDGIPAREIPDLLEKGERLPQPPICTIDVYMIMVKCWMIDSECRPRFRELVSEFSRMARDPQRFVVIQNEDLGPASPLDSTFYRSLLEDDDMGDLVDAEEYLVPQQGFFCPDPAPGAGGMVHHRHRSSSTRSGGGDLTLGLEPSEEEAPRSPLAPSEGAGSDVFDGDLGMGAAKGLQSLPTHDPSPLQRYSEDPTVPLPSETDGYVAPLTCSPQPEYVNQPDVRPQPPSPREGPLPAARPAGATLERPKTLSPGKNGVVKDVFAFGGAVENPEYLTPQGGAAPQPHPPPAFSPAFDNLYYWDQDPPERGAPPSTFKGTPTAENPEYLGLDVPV
Sequence of Rho-associated protein kinase 2 (Homo sapiens) (O75116 whole entry, looked up, the tested form may be a part): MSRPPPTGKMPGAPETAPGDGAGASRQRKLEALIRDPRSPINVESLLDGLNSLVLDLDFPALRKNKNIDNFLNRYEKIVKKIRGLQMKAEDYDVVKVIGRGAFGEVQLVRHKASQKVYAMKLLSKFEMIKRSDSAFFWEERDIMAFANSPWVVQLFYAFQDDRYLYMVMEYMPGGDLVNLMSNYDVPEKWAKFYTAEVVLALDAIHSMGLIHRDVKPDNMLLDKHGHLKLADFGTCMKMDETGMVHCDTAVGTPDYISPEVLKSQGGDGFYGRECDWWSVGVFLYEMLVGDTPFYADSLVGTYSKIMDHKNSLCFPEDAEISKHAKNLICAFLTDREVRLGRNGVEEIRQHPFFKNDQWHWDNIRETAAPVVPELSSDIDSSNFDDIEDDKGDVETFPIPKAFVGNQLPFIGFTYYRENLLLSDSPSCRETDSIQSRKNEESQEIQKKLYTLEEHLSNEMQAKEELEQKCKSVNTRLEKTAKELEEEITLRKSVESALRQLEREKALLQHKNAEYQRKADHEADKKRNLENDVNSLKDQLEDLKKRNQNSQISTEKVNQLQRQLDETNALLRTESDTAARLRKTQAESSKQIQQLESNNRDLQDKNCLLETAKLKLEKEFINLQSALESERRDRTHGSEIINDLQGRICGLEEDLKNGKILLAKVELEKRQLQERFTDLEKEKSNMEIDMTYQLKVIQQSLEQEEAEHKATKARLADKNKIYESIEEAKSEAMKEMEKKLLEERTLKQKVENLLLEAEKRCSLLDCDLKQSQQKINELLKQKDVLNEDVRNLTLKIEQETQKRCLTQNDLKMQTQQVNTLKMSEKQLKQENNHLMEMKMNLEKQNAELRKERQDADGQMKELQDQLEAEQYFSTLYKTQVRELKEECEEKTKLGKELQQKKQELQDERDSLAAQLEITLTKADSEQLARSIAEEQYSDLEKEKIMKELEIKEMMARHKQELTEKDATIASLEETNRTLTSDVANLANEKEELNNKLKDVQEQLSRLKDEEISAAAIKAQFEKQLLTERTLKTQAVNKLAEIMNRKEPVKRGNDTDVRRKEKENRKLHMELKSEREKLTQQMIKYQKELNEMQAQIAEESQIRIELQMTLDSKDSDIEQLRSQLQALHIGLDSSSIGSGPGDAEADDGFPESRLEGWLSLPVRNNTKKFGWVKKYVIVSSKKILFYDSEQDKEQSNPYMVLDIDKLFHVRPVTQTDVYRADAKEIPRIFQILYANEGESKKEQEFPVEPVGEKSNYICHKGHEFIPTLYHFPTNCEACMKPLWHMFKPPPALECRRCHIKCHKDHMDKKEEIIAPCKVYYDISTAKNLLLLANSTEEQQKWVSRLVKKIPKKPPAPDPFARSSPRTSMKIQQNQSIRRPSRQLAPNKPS
Sequence of Phosphatidylinositol 5-phosphate 4-kinase type-2 beta (Homo sapiens) (P78356 whole entry, the tested form may be a part): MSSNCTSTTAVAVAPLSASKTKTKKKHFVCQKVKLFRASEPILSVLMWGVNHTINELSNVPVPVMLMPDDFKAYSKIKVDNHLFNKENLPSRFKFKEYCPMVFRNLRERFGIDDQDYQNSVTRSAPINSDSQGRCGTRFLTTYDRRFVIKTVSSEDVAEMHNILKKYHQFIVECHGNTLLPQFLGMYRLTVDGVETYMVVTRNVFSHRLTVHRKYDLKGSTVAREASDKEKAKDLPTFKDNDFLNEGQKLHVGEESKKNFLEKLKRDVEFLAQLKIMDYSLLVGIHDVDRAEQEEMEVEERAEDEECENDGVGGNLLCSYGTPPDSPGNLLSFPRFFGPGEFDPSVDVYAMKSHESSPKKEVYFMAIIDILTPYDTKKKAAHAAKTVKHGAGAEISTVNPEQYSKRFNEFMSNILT
Sequence of Casein kinase II subunit alpha (Homo sapiens) (P68400 whole entry, looked up, the tested form may be a part): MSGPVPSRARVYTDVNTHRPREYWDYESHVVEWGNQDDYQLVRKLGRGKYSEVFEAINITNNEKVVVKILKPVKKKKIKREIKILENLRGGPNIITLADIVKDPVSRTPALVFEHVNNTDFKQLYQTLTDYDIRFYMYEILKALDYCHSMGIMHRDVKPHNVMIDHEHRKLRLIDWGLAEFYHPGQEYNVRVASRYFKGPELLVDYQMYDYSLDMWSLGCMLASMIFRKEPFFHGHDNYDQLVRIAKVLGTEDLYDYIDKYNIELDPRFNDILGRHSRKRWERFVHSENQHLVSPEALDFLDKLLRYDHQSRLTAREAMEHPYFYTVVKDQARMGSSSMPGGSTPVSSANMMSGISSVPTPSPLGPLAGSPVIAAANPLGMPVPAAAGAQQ

COCCN[C@H]1CC[C@H](Nc2cc(-c3csc(NCC4(C#N)CCOCC4)n3)c(Cl)cn2)CC1
Ratio IC50 (Homo sapiens): 300 | Activity [1]: 100% | Activity [2]: 100% | Activity [3]: 97% | Activity [4]: 81% | Activity [5]: 100% | Activity [6]: 97% | Activity [7]: 92% | Activity [8]: 100% | Activity [9]: 86% | Activity [10]: 84% | Activity [11]: 100% | Activity [12]: 100% | Activity [13]: 90% | Activity [14]: 100% | Activity [15]: 80% | Activity [16]: 98% | Activity [17]: 100% | Activity [18]: 99%
